# Assay results as given in ChEMBL document CHEMBL1770091, “Synthesis and biological evaluation of benzyl styrylsulfonyl derivatives as potent anticancer mitotic inhibitors” (Bioorg Med Chem Lett, 2011).
# What was measured:
# [1] = Cytotoxicity against human MDA468 cells after 72 hrs by MTT assay; type: functional; conditions: MDA-MB-468, 72 h
# Method in brief: (§1)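 MDA-468 cells were exposed to compound for 24, 48 or 72 h and growth inhibition was read by MTT assay. GI50 is the mean ± s.d. of three independent assays.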
# [2] = Cell cycle arrest in human MDA468 cells assessed as accumulation at G2/M phase at 0.5 uM after 20 hrs by flow cytometry; type: functional, cell-based; conditions: MDA-MB-468
# Method in brief: (§2)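 Cells in exponential growth seeded at 4×10^5, incubated overnight at 37 °C in humidified 5% CO2, then exposed to compound for 20 h. Cells collected, washed once in cold PBS, resuspended in hypotonic fluorochrome solution, and analysed for cell-cycle distribution (% G2/M DNA content) by flow cytometry. Mean ± s.d. of three independent experiments; DMSO vehicle control.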
# MRC5 [3] = experiment: Metabolic stability of the compound in human MRC5 cells at 1 uM; type: ADME, cell-based; conditions: mrc5, 1 µM
# [4] = Cell cycle arrest in human MDA468 cells assessed as accumulation at G2/M phase at 1 uM after 20 hrs by flow cytometry; type: functional, cell-based; conditions: MDA-MB-468; method in brief: as §2
# [5] = Cytotoxicity against human MDA468 cells after 48 hrs by MTT assay; type: functional; conditions: MDA-MB-468, 48 h; method in brief: as §1
# HCT-116 = experiment: Cytotoxicity against human HCT116 cells after 72 hrs by MTT assay; type: functional; conditions: HCT-116, 72 h
# Method in brief: (§3)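 Standard 72-h MTT cytotoxicity assay, reported as GI50. Cancer lines were run alongside non-transformed MRC-5 lung fibroblasts.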
# MCF7 [6] = experiment: Metabolic stability of the compound in human MCF7 cells at 1 uM; type: ADME, cell-based; conditions: mcf7, 1 µM
# T47D [7] = experiment: Cytotoxicity against human T47D cells after 72 hrs by MTT assay; type: functional; method in brief: as §3
# MCF7 [8] = experiment: Cytotoxicity against human MCF7 cells after 72 hrs by MTT assay; type: functional; conditions: MCF7, 72 h; method in brief: as §3
# MDA-MB-468 = experiment: Induction of apoptosis in human MDA468 cells assessed as appearance of apoptotic bodies after 20 hrs by annexinV/propidium iodide staining; type: functional, cell-based
# Method in brief: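 After overnight culture, 4×10^5 cells per well were treated with compound at 0.5, 1 and 10 μM for 20 h. Apoptosis was measured by annexin V/PI double staining and flow analysis, scored as early (annexin V-positive) plus late (annexin V- and PI-positive) apoptotic cells. Mean ± s.d. of three independent experiments versus DMSO vehicle control.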
# [9] = Cytotoxicity against human MRC5 cells after 72 hrs by MTT assay; type: cell-based; method in brief: as §3
# [10] = Cytotoxicity against human MDA468 cells after 24 hrs by MTT assay; type: functional; conditions: MDA-MB-468, 24 h; method in brief: as §1
# MRC5 [11] = experiment: Ratio of GI50 for human MRC5 cells to GI50 for human HCT116 cells
# Method in brief: (§4)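 Selectivity was calculated as GI50 in non-transformed MRC-5 fibroblasts divided by GI50 in each cancer line. All GI50 values came from 72-h MTT assays.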
# MRC5 [12] = experiment: Ratio of GI50 for human MRC5 cells to GI50 for human MCF7 cells; method in brief: as §4
# T47D [13] = experiment: Ratio of GI50 for human MRC5 cells to GI50 for human T47D cells; method in brief: as §4
# MRC5 [14] = experiment: Ratio of GI50 for human MRC5 cells to GI50 for human MDA468 cells; method in brief: as §4
smiles,measurement,setting,value
COc1cc(OC)c(/C=C/[S+]([O-])Cc2ccc(OC)c(N)c2)c(OC)c1 (configuration not stated),GI50,[1],< 0.01 µM
same,Activity,[2],77%
same,Stability,MRC5 [3],Stable
same,Activity,[4],85%
same,GI50,[5],0.137 µM
same,GI50,HCT-116,< 0.01 µM
same,Stability,MCF7 [6],Stable
same,GI50,T47D [7],0.06 µM
same,GI50,MCF7 [8],< 0.01 µM
same,Activity,MDA-MB-468,Dose-dependent effect
same,GI50 at 72 h,[9],> 30 µM
same,GI50,[10],0.559 µM
COc1ccc(OC)c(NC(=O)CS(=O)(=O)Cc2ccc(OC)c([N+](=O)[O-])c2)c1,GI50,[1],> 30 µM
same,GI50,HCT-116,> 30 µM
same,GI50,T47D [7],> 30 µM
same,GI50,MCF7 [8],> 30 µM
same,GI50 at 72 h,[9],> 30 µM
COc1cc(/C=C/S(=O)(=O)Cc2ccc(OC)c(N)c2)cc(OC)c1,GI50,[1],0.52 µM
same,RatioGI50,MRC5 [11],<80
same,GI50,HCT-116,0.54 µM
same,GI50,T47D [7],0.53 µM
same,RatioGI50,MRC5 [12],<80
same,GI50,MCF7 [8],0.49 µM
same,RatioGI50,T47D [13],<80
same,GI50 at 72 h,[9],> 30 µM
same,RatioGI50,MRC5 [14],<80
COc1cc(OC)c(/C=C/S(=O)(=O)Cc2ccc(OC)c(NC(C)=O)c2)c(OC)c1,GI50,HCT-116,0.15 µM
same,GI50,MCF7 [8],0.35 µM
same,GI50 at 72 h,[9],0.81 µM
COc1ccc(CS(=O)(=O)CC(=O)Nc2ccccc2)cc1[N+](=O)[O-],GI50,[1],> 30 µM
same,GI50,HCT-116,> 30 µM
same,GI50,T47D [7],> 30 µM
same,GI50,MCF7 [8],> 30 µM
same,GI50 at 72 h,[9],> 30 µM
COc1cc(OC)c(NC(=O)CS(=O)(=O)Cc2ccc(OC)c([N+](=O)[O-])c2)c(OC)c1,GI50,[1],> 30 µM
same,GI50,HCT-116,18.8 µM
same,GI50,T47D [7],> 30 µM
same,GI50,MCF7 [8],> 30 µM
same,GI50 at 72 h,[9],> 30 µM
COc1cc(/C=C/S(=O)(=O)Cc2ccc(OC)c([N+](=O)[O-])c2)cc(OC)c1,GI50,[1],16.5 µM
same,GI50,HCT-116,> 30 µM
same,GI50,T47D [7],> 30 µM
same,GI50,MCF7 [8],> 30 µM
same,GI50 at 72 h,[9],> 30 µM
COc1cc(OC)c(/C=C/S(=O)(=O)Cc2ccc(OC)c([N+](=O)[O-])c2)c(OC)c1,GI50,HCT-116,0.66 µM
same,GI50,MCF7 [8],0.88 µM
same,GI50 at 72 h,[9],2.91 µM
COc1ccc(CS(=O)(=O)CC(=O)Nc2c(C)cc(C)cc2C)cc1[N+](=O)[O-],GI50,[1],> 30 µM
same,GI50,HCT-116,7.91 µM
same,GI50,T47D [7],> 30 µM
same,GI50,MCF7 [8],> 30 µM
same,GI50 at 72 h,[9],28 µM
COc1ccc(CS(=O)(=O)CC(=O)Nc2c(C)cc(C)cc2C)cc1N,GI50,[1],> 30 µM
same,GI50,HCT-116,> 30 µM
same,GI50,T47D [7],> 30 µM
same,GI50,MCF7 [8],> 30 µM
same,GI50 at 72 h,[9],> 30 µM
COc1ccc(CS(=O)(=O)/C=C/c2c(OC)cccc2OC)cc1[N+](=O)[O-],GI50,[1],5.46 µM
same,GI50,HCT-116,10.2 µM
same,GI50,T47D [7],> 30 µM
same,GI50,MCF7 [8],13.7 µM
same,GI50 at 72 h,[9],> 30 µM
COc1ccc(CS(=O)(=O)CC(=O)Nc2ccccc2)cc1N,GI50,[1],> 30 µM
same,GI50,HCT-116,> 30 µM
same,GI50,T47D [7],> 30 µM
same,GI50,MCF7 [8],> 30 µM
same,GI50 at 72 h,[9],> 30 µM
COc1cc(OC)c(/C=C/S(=O)(=O)Cc2ccc(OC)c(NCC(=O)O)c2)c(OC)c1 [RIGOSERTIB],GI50,[1],0.02 µM
same,Activity,[2],58%
same,Stability,MRC5 [3],Stable
same,Activity,[4],84%
same,GI50,[5],0.302 µM
same,GI50,HCT-116,0.05 µM
same,Stability,MCF7 [6],Stable
same,GI50,T47D [7],< 0.01 µM
same,GI50,MCF7 [8],0.05 µM
same,Activity,MDA-MB-468,Dose-dependent effect
same,GI50 at 72 h,[9],0.71 µM
same,GI50,[10],0.601 µM
COc1ccc(CS(=O)(=O)/C=C/c2ccc(OC)c(OC)c2OC)cc1[N+](=O)[O-],GI50,[1],21.9 µM
same,GI50,HCT-116,27.9 µM
same,GI50,T47D [7],> 30 µM
same,GI50,MCF7 [8],> 30 µM
same,GI50 at 72 h,[9],> 30 µM
COc1ccc(CS(=O)(=O)/C=C/c2ccc(OC)c(OC)c2OC)cc1N,GI50,[1],3.48 µM
same,GI50,HCT-116,5.31 µM
same,GI50,T47D [7],5.9 µM
same,GI50,MCF7 [8],5.95 µM
same,GI50 at 72 h,[9],> 30 µM
COc1ccc(CS(=O)(=O)/C=C/c2c(OC)cccc2OC)cc1N,GI50,[1],0.06 µM
same,RatioGI50,MRC5 [11],<280
same,GI50,HCT-116,0.02 µM
same,GI50,T47D [7],0.05 µM
same,RatioGI50,MRC5 [12],<280
same,GI50,MCF7 [8],0.04 µM
same,RatioGI50,T47D [13],<280
same,GI50 at 72 h,[9],17.1 µM
same,RatioGI50,MRC5 [14],<280
COc1cc(OC)c(/C=C/S(=O)(=O)Cc2ccc(OC)c(N)c2)c(OC)c1,GI50,[1],0.03 µM
same,GI50,HCT-116,< 0.01 µM
same,GI50,MCF7 [8],< 0.01 µM
same,GI50 at 72 h,[9],0.08 µM
